Test results from ChEMBL document CHEMBL3244170, “Synthesis and biological evaluation of 9,11-azo-13-oxa-15-hydroxyprostanoic acid, a potent inhibitor of platelet aggregation” (J Med Chem, 1979).
Values belong to the compound of their own block, whether it stands above or below them. Active and inactive are the calls of the source. The rule behind the calls is not given here.

Key:
Platelet [1] = experiment: Induction of 8.2 x 10^-4 M arachidonic acid-induced platelet aggregation in human platelet rich plasma at 10^-4 to 10^-6 M incubated for 1.5 mins at 37.5 degC
Platelet [2] = experiment: Inhibition of 2 x 10^-6 M ADP-induced platelet aggregation in human platelet rich plasma at 10^-4 to 10^-6 M incubated for 1.5 mins at 37.5 degC; assay type: functional
How it was run: (§1)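 Human platelet-rich plasma incubated with test agent for 1.5 min at 37.5 °C, then aggregating agent added. Aggregation followed for 5 min turbidimetrically in a dual-channel aggregometer. Baseline (0%) was set with PRP. Full scale (100%) was set at the optical density of plasma treated with the aggregating agent alone. Agents were also checked for agonist activity at 10^-4 and 10^-6 M.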

Platelet [3] = experiment: Induction of 1.4 x 10^-6 M PGH2-induced platelet aggregation in human platelet rich plasma at 10^-4 to 10^-6 M incubated for 1.5 mins at 37.5 degC
Platelet [4] = experiment: Inhibition of 9.5 x 10^-7 M 9,11 methanoepoxy-PGH2-induced platelet aggregation in human platelet rich plasma at 10^-4 M incubated for 1.5 mins at 37.5 degC; assay type: functional
How it was run: as §1

Platelet [5] = experiment: Induction of 9.5 x 10^-7 M 9,11 methanoepoxy-PGH2-induced platelet aggregation in human platelet rich plasma at 10^-4 to 10^-6 M incubated for 1.5 mins at 37.5 degC
Platelet [6] = experiment: Inhibition of 8.2 x 10^-4 M arachidonic acid-induced platelet aggregation in human platelet rich plasma at 10^-4 M incubated for 1.5 mins at 37.5 degC; assay type: functional
How it was run: as §1

Platelet [7] = experiment: Effect on arachidonic acid metabolism in washed human platelet assessed as TxB2 level at 10^-4 M by GC-MS analysis (reference value: 14 nmol); assay type: functional
Thromboxane-A synthase = biological target: T1, Thromboxane-A synthase (Homo sapiens, UniProt P24557); experiment: Inhibition of thromboxane synthetase in intact human platelet microsomes assessed as inhibition of [1-14C]PGH2 to [1-14C]TxA2
T1 sequence (P24557 whole entry): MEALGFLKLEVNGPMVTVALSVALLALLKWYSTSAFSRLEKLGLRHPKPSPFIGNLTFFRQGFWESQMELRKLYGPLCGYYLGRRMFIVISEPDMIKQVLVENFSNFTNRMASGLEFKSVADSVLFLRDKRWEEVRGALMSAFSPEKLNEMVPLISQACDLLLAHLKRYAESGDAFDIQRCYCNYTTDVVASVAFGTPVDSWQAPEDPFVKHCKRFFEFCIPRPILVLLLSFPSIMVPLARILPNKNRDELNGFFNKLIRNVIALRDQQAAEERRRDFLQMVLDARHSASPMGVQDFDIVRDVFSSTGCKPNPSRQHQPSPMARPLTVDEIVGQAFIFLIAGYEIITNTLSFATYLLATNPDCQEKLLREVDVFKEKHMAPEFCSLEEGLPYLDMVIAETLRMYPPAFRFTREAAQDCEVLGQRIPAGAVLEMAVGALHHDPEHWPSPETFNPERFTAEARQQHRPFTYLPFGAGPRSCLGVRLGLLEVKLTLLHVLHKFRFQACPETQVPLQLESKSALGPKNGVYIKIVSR

Platelet [8] = experiment: Inhibition of 8.3 x 10^-4 M arachidonic acid-induced platelet aggregation in human platelet rich plasma incubated for 1.5 mins at 37.5 degC; assay type: functional; conditions: 0.025 h
Platelet [9] = experiment: Effect on arachidonic acid metabolism in washed human platelet assessed as HETE level at 10^-4 M by GC-MS analysis (reference value: 23 nmol); assay type: functional
Platelet [10] = experiment: Inhibition of TxA2-induced platelet aggregation in aspirinated human platelet at 10^-4 M incubated for 1.5 mins at 37.5 degC cells preincubated with PGH2 for 15 secs; assay type: functional, cell-based
How it was run: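 TxA2 was generated by stirring human platelet microsomes (0.1 mL, 1.9 mg protein/mL) with PGH2 at 37.5 °C for 15 s. The methods give PGH2 as 10^-4 M; the legend gives it as 1.4 nmol. Aspirinated PRP (0.9 mL), preincubated 1.5 min with inhibitor, was then added. Aggregation was monitored for 5 min. Boiled microsomes served as control.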

Platelet [11] = experiment: Inhibition of 8.5 x 10^-7 M 9,11 methanoepoxy-PGH2-induced platelet aggregation in human platelet rich plasma incubated for 1.5 mins at 37.5 degC; assay type: functional; conditions: 0.025 h
Platelet [12] = experiment: Inhibition of 2 x 10^-6 M ADP-induced platelet aggregation in human platelet rich plasma at 10^-4 M incubated for 1.5 mins at 37.5 degC; assay type: functional
How it was run: as §1

Platelet [13] = experiment: Inhibition of 1.4 x 10^-6 M PGH2-induced platelet aggregation in human platelet rich plasma at 10^-4 M incubated for 1.5 mins at 37.5 degC; assay type: functional
How it was run: as §1

Compound: CCOC(=O)N1[C@H]2C[C@@H]([C@H](CCCCCCC(=O)O)[C@H]2O)N1C(=O)OCC (racemic)
- induction of platelet aggregation (Platelet [1]): inactive
- inhibition (Platelet [2]): inactive
- induction (Platelet [3]): inactive
- inhibition (INH) (Platelet [4]): 21%
- induction of platelet aggregation (Platelet [5]): inactive
- inhibition (INH) (Platelet [6]): 0%

Compound: CCCCCC(O)CO[C@@H]1[C@@H](CCCCCCC(=O)O)[C@@H]2C[C@@H]1N(C(=O)OCC)N2C(=O)OCC (mixture of isomers)
- induction of platelet aggregation (Platelet [1]): inactive
- inhibition (Platelet [2]): inactive
- induction (Platelet [3]): inactive
- inhibition (INH) (Platelet [4]): 20%
- induction of platelet aggregation (Platelet [5]): inactive
- inhibition (INH) (Platelet [6]): 0%

- IC50 (Thromboxane-A synthase): 1 µM
- IC50 (Platelet [8]): 31 µM
- IC50 (Platelet [11]): 5.5 µM
Compound: CCCCCC(O)CO[C@@H]1[C@@H](CCCCCCC(=O)O)[C@@H]2C[C@@H]1N=N2 (mixture of isomers)
- Activity (Platelet [7]): 0 nmol
- Activity (Platelet [9]): 27 nmol
- inhibition (Platelet [10]): Active
- induction of platelet aggregation (Platelet [1]): inactive
- inhibition (Platelet [2]): inactive
- induction (Platelet [3]): inactive
- inhibition (INH) (Platelet [12]): 0%
- inhibition (INH) (Platelet [4]): 100%
- induction of platelet aggregation (Platelet [5]): inactive
- inhibition (INH) (Platelet [13]): 100%
- inhibition (INH) (Platelet [6]): 100%

Compound: C=CCO[C@@H]1[C@@H](CCCCCCC(=O)O)[C@@H]2C[C@@H]1N=N2 (racemic)
- induction of platelet aggregation (Platelet [1]): inactive
- inhibition (Platelet [2]): inactive
- induction (Platelet [3]): inactive
- inhibition (INH) (Platelet [4]): 20%
- induction of platelet aggregation (Platelet [5]): inactive
- inhibition (INH) (Platelet [6]): 0%

- IC50 (Platelet [11]): 36 µM
Compound: C=CCO[C@@H]1[C@@H](CCCCCCC(=O)O)[C@@H]2C[C@@H]1N(C(=O)OCC)N2C(=O)OCC (racemic)
- induction of platelet aggregation (Platelet [1]): inactive
- inhibition (Platelet [2]): inactive
- induction (Platelet [3]): inactive
- inhibition (INH) (Platelet [12]): 0%
- inhibition (INH) (Platelet [4]): 88%
- induction of platelet aggregation (Platelet [5]): inactive
- inhibition (INH) (Platelet [13]): 100%
- inhibition (INH) (Platelet [6]): 0%
